# Reference: PMC3144551 (Science signaling, 2011)
# Entries after “also recorded” stand apart in the source; their conditions may differ.
# Key:
# mice [1] = conditions: cited from earlier work
# human subjects = conditions: ref [5], cited from earlier work
# mouse hindpaws = experiment: Thermal hyperalgesia, paw withdrawal latency to radiant heat; type: in vivo; conditions: trypsin 100 ng, 10 µl, intraplantar; WT n = 7, Mrgpr-clusterΔ^−/− n = 8, PAR2^−/− n = 10
# mice [2] = experiment: Scratching behavior after injection into the nape of the neck; type: in vivo, mouse; conditions: trypsin 200 µg, 50 µl, PAR2^−/− n = 6 vs WT n = 6
# Summary of the method: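 Male mice aged 2 to 3 months (20 to 30 g) were backcrossed to C57BL/6 for at least 10 generations and scored blind to genotype. A scratching bout was continuous hindpaw scratching directed at the injection site. Bouts were counted in 5-min intervals over a 30-min observation period after injection.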
# MrgprC11 [3] = biological target: T1, MrgprC11 (Mus musculus, UniProt Q8CIP3); conditions: ref [8], [11]; cited from earlier work
# T1 sequence (Q8CIP3 1-322): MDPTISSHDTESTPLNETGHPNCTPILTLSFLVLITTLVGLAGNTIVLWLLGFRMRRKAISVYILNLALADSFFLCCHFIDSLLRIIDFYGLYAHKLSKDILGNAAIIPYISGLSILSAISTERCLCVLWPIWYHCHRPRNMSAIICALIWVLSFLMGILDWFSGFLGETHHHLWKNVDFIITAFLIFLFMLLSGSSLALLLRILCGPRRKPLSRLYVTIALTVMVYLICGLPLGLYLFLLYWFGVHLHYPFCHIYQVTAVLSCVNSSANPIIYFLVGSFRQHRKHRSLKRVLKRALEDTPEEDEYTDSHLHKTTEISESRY
# DRG neurons = experiment: Whole-cell current-clamp recording of cultured DRG neurons; type: cell-based, mouse; conditions: n = 6; perfused with 1 mM SLIGRL or BAM(8–22) for 20 s, pH 7.38, room temperature (~25°C)
# MrgprC11 [4] = biological target: T1, MrgprC11; experiment: Calcium imaging of MrgprC11-expressing CHO cells; type: cell-based; conditions: for activation of MrgprC11 (calcium response): MrgprC11-expressing CHO cells, concentration not given
# MrgprC11 [5] = biological target: T1, MrgprC11; experiment: Calcium imaging of Mrgpr-clusterΔ^−/− DRG neurons electroporated with MrgprC11; type: cell-based; conditions: MrgprC11-expressing Mrgpr-clusterΔ^−/− neurons, n = 66; BAM(8–22) 2 µM
# human MrgprX3 = experiment: Calcium imaging of MrgprX3-expressing CHO cells; type: cell-based; conditions: Ca^2+ imaging, fig. S4
# Summary of the method: (§1)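 Each receptor was transfected individually into CHO cells. Cells were loaded with fura-2 acetoxymethyl ester for 45 min at 37°C, washed, and imaged at 340- and 380-nm excitation to detect intracellular free Ca2+. There were at least three independent experiments, with at least 100 cells analysed each time.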
# human MrgprX4 = experiment: Calcium imaging of MrgprX4-expressing CHO cells; type: cell-based; conditions: Ca^2+ imaging, fig. S4
# Summary of the method: as §1
# human MrgprX2 = experiment: Calcium imaging of MrgprX2-expressing CHO cells; type: cell-based; conditions: Ca^2+ imaging, fig. S4
# Summary of the method: as §1
# human MrgprX1 = experiment: Calcium imaging of MrgprX1-expressing CHO cells; type: cell-based; conditions: Ca^2+ imaging, fig. S4
# Summary of the method: as §1
# MrgprA3 = experiment: Calcium imaging of MrgprA3-expressing CHO cells; type: cell-based, mouse; conditions: chloroquine 100 µM; n = 155 cells
# Summary of the method: as §1
# [6] = test system: WT DRG neurons electroporated with siRNA; experiment: Calcium imaging of WT DRG neurons electroporated with siRNA; type: cell-based, mouse; conditions: CQ 1 mM
compound,measurement,setting,value
trypsin,scratching response to trypsin in mice,"mice [1]; injection into nape of neck, ref [4]",induces a scratching response
same,scratching behavior in mice,"mice [1]; intradermal injection, ref [3], [4]",elicit scratching behavior in mice
same,itch in humans,"human subjects; skin application, [6]",induces itch in humans
same,trypsin-induced thermal hyperalgesia (paw withdrawal latency),mouse hindpaws,"comparable among wild-type, Mrgpr knockout, and PAR2 knockout mice; also recorded: comparable among the three groups"
same,trypsin-induced scratching in PAR2^−/− mice,mice [2],significantly stronger in PAR2^−/− mice; also recorded: scratched significantly more than did wild-type controls
bovine adrenal medulla peptide [BAM(8–22)],evoked scratching in Mrgpr-clusterΔ^−/− mice,"mice [1]; Mrgpr-clusterΔ^−/− mice, ref [8]",reduced
same,Mrgpr-dependent scratching response,mice [1]; ref [8],induces an Mrgpr-dependent scratching response
same,agonism at MrgprC11,MrgprC11 [3],specific agonist for MrgprC11
same,action potentials evoked in SLIGRL-sensitive WT DRG neurons,DRG neurons,All of them also generated action potentials
same,"calcium response, MrgprC11-expressing CHO cells","MrgprC11 [4]; BAM(8–22) 2 µM, n = 150 cells",responded
same,increase in [Ca^2+]i,MrgprC11 [5],showed increased [Ca^2+]i
SLIGRL [SLIGRL without amidation (−NH2)],activation of MrgprC11 (calcium response),MrgprC11 [4],None of these derivatives induced significant calcium responses in cells
LRGILS-NH2,activation of MrgprC11 (calcium response),MrgprC11 [4],None of these derivatives induced significant calcium responses in cells
SLIGKV,"calcium response, MrgprX3-expressing CHO cells",human MrgprX3,insensitive to the peptide
same,"calcium response, MrgprX4-expressing CHO cells",human MrgprX4,insensitive to the peptide
same,itch in human subjects,"human subjects; intracutaneous injection, low millimolar range",provokes itch in human subjects
same,"calcium response, MrgprX2-expressing CHO cells",human MrgprX2,exhibited a response
same,"calcium response, MrgprX1-expressing CHO cells",human MrgprX1,insensitive to the peptide
CCN(CC)CCCC(C)Nc1ccnc2cc(Cl)ccc12 (stereo not shown) [chloroquine],"calcium response, MrgprA3-expressing CHO cells",MrgprA3,could be activated by chloroquine; also recorded: responded
same,chloroquine sensitivity,[6]; WT DRG neurons + MrgprA3 siRNA,abolished the chloroquine response
same,chloroquine sensitivity,"[6]; WT DRG neurons + MrgprA3 siRNA, listed as CQ",completely abolished CQ sensitivity
same,chloroquine sensitivity,"[6]; WT DRG neurons + MrgprC11 siRNA, n = 7 CQ-sensitive neurons",still sensitive
